# Test results reported in ChEMBL document CHEMBL5653631, “A Potent and Selective ULK1 Inhibitor Suppresses Autophagy and Sensitizes Cancer Cells to Nutrient Stress” (iScience, 2018).
# What was measured:
# [1] = biological target: T1, Bone morphogenetic protein receptor type-2 (Homo sapiens) (UniProt Q13873); assay: Inhibition of human recombinant BMPR2 at 40 nM in presence of ATP by radiometric assay relative to control
# T1 sequence (whole entry): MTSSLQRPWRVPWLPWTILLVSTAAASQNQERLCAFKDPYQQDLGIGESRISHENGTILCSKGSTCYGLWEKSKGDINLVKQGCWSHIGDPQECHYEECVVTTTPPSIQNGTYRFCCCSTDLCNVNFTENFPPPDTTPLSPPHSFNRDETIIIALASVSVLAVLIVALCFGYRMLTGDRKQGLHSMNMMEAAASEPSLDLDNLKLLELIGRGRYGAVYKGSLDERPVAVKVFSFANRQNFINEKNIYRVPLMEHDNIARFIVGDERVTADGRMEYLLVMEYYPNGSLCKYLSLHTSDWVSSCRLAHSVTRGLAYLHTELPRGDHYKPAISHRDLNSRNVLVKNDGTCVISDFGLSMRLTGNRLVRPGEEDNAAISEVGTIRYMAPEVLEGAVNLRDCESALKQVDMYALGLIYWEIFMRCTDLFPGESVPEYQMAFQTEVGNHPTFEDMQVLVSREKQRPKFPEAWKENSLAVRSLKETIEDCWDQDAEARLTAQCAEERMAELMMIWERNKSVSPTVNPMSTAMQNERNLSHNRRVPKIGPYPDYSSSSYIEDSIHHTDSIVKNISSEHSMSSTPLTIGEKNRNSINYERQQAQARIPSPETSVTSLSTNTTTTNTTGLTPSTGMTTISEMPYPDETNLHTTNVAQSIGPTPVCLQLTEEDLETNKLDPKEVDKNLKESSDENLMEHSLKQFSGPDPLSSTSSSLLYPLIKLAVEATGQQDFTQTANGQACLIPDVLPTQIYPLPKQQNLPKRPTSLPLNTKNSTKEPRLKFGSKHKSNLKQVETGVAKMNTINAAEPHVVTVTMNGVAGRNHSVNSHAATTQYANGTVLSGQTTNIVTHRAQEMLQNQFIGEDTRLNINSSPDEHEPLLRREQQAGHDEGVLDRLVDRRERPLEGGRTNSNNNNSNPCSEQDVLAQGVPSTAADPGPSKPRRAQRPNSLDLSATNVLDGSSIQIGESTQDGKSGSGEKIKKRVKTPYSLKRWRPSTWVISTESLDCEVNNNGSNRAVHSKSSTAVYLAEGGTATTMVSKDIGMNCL
# [2] = biological target: Serine/threonine-protein kinase 17A (Homo sapiens, UniProt Q9UEE5); assay: Inhibition of human recombinant DRAK1
# Sequence of Serine/threonine-protein kinase 17A (Q9UEE5 whole entry): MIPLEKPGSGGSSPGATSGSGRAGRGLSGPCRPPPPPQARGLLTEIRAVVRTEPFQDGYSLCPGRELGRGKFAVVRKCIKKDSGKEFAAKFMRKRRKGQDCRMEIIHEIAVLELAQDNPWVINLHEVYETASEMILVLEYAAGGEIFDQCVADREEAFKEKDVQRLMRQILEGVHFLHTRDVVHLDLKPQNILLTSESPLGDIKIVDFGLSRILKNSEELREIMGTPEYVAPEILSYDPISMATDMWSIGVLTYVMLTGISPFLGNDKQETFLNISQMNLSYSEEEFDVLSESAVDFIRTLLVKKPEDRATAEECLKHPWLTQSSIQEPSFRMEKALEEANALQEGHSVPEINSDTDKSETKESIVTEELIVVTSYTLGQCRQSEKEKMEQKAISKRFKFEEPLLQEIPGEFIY
# [3] = biological target: Fibroblast growth factor receptor 3 (Homo sapiens) (UniProt P22607); assay: Inhibition of human recombinant FGFR3 at 40 nM in presence of ATP by radiometric assay relative to control
# Sequence of Fibroblast growth factor receptor 3 (Homo sapiens) (P22607 23-806 limits assumed): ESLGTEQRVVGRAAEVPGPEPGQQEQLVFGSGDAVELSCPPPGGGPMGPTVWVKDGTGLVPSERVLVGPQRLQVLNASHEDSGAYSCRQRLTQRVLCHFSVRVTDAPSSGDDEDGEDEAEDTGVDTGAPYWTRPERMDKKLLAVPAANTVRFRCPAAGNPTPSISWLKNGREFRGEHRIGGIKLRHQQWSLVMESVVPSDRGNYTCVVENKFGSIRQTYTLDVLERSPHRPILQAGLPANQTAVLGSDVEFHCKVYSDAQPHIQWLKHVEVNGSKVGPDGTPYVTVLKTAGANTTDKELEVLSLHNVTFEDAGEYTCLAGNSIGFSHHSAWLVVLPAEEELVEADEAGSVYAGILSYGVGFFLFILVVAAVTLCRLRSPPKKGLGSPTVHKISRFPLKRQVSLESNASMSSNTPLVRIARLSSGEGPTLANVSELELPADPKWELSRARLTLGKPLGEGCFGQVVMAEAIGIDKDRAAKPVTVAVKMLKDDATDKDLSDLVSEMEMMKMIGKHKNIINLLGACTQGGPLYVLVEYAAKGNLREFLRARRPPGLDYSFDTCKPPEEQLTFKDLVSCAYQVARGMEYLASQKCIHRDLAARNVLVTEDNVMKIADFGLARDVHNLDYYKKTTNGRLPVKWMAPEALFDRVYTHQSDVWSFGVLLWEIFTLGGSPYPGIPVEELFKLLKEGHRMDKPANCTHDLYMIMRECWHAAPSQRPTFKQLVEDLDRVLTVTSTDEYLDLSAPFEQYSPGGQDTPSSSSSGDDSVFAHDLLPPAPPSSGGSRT
# [4] = biological target: T2, NUAK family SNF1-like kinase 2 (Homo sapiens) (UniProt Q9H093); assay: Inhibition of human recombinant NuaK2 at 40 nM related to control ULK1
# T2 sequence (whole entry): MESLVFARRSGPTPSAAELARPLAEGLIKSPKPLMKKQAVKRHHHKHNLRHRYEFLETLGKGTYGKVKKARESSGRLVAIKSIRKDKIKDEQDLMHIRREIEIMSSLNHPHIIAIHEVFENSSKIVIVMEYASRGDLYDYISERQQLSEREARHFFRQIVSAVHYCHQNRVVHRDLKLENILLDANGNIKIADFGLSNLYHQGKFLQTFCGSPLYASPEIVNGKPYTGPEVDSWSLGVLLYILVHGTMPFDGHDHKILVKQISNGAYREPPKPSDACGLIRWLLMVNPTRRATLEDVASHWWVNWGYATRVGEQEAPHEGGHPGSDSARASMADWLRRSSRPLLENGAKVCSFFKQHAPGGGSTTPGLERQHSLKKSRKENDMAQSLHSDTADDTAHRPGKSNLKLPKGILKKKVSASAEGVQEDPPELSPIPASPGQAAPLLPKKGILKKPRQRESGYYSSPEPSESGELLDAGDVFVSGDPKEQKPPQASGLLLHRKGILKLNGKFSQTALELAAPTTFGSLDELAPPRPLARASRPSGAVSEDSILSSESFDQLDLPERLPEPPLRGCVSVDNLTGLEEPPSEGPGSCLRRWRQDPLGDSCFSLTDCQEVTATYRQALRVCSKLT
# [5] = biological target: Activated CDC42 kinase 1 (Homo sapiens) (UniProt Q07912); assay: Inhibition of human recombinant ACK at 500 nM in presence of ATP by radiometric assay relative to control
# Sequence of Activated CDC42 kinase 1 (Homo sapiens) (Q07912 whole entry, looked up): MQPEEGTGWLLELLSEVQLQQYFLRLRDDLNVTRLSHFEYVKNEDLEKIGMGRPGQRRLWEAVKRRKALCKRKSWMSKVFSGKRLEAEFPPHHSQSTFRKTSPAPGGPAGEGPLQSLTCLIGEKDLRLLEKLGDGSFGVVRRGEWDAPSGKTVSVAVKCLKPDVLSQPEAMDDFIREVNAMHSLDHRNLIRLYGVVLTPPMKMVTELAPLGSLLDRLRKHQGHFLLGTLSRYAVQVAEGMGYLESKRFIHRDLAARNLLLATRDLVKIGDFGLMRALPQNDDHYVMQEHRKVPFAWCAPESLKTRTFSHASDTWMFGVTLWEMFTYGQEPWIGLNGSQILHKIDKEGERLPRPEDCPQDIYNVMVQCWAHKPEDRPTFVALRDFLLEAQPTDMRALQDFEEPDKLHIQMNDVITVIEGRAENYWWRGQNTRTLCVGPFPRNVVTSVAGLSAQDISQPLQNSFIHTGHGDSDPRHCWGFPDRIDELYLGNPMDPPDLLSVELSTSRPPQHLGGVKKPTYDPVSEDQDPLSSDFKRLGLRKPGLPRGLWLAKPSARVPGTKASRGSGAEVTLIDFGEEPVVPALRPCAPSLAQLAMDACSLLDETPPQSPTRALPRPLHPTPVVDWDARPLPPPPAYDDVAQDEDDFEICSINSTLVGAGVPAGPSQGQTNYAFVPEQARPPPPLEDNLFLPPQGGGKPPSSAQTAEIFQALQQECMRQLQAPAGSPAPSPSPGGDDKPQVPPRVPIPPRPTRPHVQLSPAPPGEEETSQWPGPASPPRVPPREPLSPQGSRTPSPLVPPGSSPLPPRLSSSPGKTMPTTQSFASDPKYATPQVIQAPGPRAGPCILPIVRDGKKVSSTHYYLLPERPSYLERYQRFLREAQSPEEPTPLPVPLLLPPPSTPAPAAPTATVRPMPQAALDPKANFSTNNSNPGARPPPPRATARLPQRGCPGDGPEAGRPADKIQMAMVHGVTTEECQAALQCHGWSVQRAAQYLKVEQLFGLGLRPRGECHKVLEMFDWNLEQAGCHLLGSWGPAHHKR
# Method in brief: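 Panel of 327 recombinant human kinases in radiometric activity assays, each screened in duplicate at a single inhibitor concentration; percent activity remaining relative to vehicle control, percent inhibition taken as 100 minus activity remaining.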
# [6] = biological target: Homeodomain-interacting protein kinase 3 (Homo sapiens) (UniProt Q9H422); assay: Inhibition of human recombinant HIPK3 at 15 nM related to control ULK1
# Sequence of Homeodomain-interacting protein kinase 3 (Homo sapiens) (Q9H422 whole entry, looked up): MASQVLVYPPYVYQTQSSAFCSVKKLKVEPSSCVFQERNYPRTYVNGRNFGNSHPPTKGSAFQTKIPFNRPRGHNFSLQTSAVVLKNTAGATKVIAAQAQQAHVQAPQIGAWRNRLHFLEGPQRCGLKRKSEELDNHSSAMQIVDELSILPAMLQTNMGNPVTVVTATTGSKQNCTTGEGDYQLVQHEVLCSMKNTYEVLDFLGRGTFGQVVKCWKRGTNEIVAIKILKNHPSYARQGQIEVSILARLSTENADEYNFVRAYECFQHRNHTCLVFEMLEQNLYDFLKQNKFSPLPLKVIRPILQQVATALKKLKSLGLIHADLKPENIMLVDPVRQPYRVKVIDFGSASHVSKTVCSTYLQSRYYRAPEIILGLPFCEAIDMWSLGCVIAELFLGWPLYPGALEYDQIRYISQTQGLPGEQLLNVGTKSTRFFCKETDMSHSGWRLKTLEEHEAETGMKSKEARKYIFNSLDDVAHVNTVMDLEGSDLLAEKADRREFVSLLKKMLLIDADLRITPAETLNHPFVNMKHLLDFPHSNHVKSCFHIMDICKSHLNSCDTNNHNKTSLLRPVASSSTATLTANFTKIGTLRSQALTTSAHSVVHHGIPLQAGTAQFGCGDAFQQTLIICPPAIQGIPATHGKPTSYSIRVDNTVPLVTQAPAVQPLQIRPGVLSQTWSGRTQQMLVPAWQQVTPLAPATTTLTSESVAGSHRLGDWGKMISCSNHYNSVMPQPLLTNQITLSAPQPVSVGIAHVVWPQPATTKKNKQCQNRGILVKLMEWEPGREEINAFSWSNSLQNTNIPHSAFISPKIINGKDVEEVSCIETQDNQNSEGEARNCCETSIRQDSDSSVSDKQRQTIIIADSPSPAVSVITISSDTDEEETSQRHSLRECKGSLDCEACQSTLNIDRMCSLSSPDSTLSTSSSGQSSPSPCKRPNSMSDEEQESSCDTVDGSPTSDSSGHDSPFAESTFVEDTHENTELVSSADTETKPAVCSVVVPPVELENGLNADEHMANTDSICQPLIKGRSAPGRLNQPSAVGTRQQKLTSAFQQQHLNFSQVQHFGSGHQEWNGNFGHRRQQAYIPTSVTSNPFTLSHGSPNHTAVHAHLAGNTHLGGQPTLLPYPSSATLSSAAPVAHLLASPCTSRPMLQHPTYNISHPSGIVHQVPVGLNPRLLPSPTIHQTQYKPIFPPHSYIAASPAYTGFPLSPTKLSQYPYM
# [7] = biological target: Serine/threonine-protein kinase 10 (Homo sapiens) (UniProt O94804); assay: Inhibition of human recombinant LOK at 15 nM related to control ULK1
# [8] = biological target: Serine/threonine-protein kinase Nek7 (Homo sapiens) (UniProt Q8TDX7); assay: Inhibition of human recombinant NEK7 at 15 nM in presence of ATP by radiometric assay relative to control
# Sequence of Serine/threonine-protein kinase Nek7 (Homo sapiens) (Q8TDX7 whole entry, looked up): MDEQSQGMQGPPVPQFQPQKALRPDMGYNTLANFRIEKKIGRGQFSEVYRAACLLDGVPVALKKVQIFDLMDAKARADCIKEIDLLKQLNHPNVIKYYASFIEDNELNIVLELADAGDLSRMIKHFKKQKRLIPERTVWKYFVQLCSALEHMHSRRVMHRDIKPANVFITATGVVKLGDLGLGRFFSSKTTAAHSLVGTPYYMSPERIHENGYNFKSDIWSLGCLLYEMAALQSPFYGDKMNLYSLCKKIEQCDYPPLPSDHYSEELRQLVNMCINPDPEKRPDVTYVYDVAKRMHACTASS
# [9] = biological target: Serine/threonine-protein kinase PAK 2 (Homo sapiens) (UniProt Q13177); assay: Inhibition of human recombinant PAK2 at 15 nM in presence of ATP by radiometric assay relative to control
# Sequence of Serine/threonine-protein kinase PAK 2 (Homo sapiens) (Q13177 whole entry): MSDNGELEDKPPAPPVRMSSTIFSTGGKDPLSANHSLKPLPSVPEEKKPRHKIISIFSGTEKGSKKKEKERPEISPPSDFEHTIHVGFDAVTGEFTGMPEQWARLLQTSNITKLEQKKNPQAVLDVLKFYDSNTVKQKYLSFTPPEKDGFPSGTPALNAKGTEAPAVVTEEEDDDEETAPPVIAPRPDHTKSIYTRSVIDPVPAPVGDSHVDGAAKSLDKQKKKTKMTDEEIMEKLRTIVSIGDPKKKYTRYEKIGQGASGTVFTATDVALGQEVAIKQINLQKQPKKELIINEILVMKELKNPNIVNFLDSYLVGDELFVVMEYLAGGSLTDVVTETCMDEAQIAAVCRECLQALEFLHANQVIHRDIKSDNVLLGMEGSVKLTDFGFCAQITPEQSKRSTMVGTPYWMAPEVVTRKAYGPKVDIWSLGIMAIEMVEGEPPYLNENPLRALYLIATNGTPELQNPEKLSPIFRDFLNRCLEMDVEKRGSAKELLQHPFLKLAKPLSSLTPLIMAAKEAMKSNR
compound,measurement,setting,value
O=C(N[C@@H](C1CC1)C(F)(F)F)c1cc(-c2cnn3cc(-c4ccc(F)cc4)cnc23)cs1,inhibition,[1],6%
same,IC50,[2],14 nM
same,inhibition,[3],0%
same,fold change (FC),[4],0.04
CNC(=O)c1ccccc1Oc1nc(Nc2cc(OC)c(OC)c(OC)c2)ncc1Br,inhibition,[5],31%
CC(C)[C@H](NC(=O)c1cc(-c2cnn3cc(-c4ccc(OCCN5CCCCC5)cc4)cnc23)cs1)C(F)(F)F,fold change (FC),[6],0
same,fold change (FC),[7],0
same,inhibition,[8],0%
same,inhibition,[9],0%
